Our source for the activity values is article PMC9476207 (ACS Omega, 2022).

What all share (assay): NCI-60 single-dose antiproliferative screen
Holding throughout (type): cell-based

For test [1], the system named is MDA-MB-468. The settings on record: Homo sapiens, MDA-MB-468, 48 h, read-out: growth percent. In short, it runs like this:
(§1)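 NCI-60 protocol. Lines were grown in RPMI 1640 with 5% FBS and 2 mM L-glutamine, plated and incubated 24 h at 37 °C; time-zero plates were TCA-fixed. The test compound was dissolved in DMSO, diluted in medium with 50 μg/mL gentamicin and given once at a final 10^-5 M (DMSO control) for 48 h. Cells were fixed with cold TCA (1 h, 4 °C) and stained with 0.4% SRB in 1% acetic acid for 10 min. Dye was dissolved in 10 mM Trizma base and read at 515 nm. Growth percent was calculated from time-zero, test and control ODs.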

Test [2] has as its system UO-31. The settings on record: Homo sapiens, UO-31, 48 h, read-out: growth percent. In short, it runs like this: (§2)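 Cells grown in RPMI 1640 with 5% FBS and 2 mM L-glutamine, plated and held 24 h at 37 °C; time-zero plates TCA-fixed. DMSO stocks were diluted in gentamicin-containing medium to a final 10^-5 M, with a DMSO-only control. Exposure 48 h, 5% CO2. Adherent cells TCA-fixed 1 h at 4 °C, stained with 0.4% SRB, solubilised in 10 mM Trizma base, read at 515 nm. Growth percent derived from ODtzero, ODtest and ODctrl.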

Test [3] has as its system OVCAR-4. To be noted: Homo sapiens, OVCAR-4, 48 h, read-out: growth percent. Put shortly:
as §1

Test [4] relates to M14. To be noted: Homo sapiens, M14, 48 h, read-out: growth percent. In short, it runs like this: as §1
Test [5] deals with ACHN. The settings on record: Homo sapiens, 48 h, read-out: growth percent. In short, it runs like this: as §1
The subject of test [6] is HOP-62. The settings on record: Homo sapiens, HOP-62, 48 h, read-out: growth percent. Put shortly:
as §1

For test [7], the system named is HCC-2998. The settings on record: Homo sapiens, HCC 2998, 48 h, read-out: growth percent. Put shortly: as §1
Test [8] has as its system IGROV1. To be noted: Homo sapiens, IGROV-1, 48 h, read-out: growth percent. Put shortly: as §1
Test [9] relates to TK-10. To be noted: Homo sapiens, TK-10, 48 h, read-out: growth percent. Put shortly: as §2
The test system of test [10] is EKVX. The settings on record: Homo sapiens, 48 h, read-out: growth percent. In short, it runs like this:
as §1

Test [11] has as its system NCI-H226. The settings on record: Homo sapiens, NCI-H226, 48 h, read-out: growth percent. In short, it runs like this: as §1
Test [12] has as its system OVCAR-8. The settings on record: Homo sapiens, OVCAR-8, 48 h, read-out: growth percent. In short, it runs like this: as §1
For test [13], the system named is HCT-15. The settings on record: Homo sapiens, HCT-15, 48 h, read-out: growth percent. In short, it runs like this:
as §1

The test system of test [14] is OVCAR-3. The settings on record: Homo sapiens, OVCAR-3, 48 h, read-out: growth percent. In short, it runs like this: as §1
The subject of test [15] is MOLT-4. To be noted: Homo sapiens, MOLT-4, 48 h, read-out: growth percent. In short, it runs like this: as §1
For test [16], the system named is A549/ATCC. The settings on record: Homo sapiens, A549, 48 h, read-out: growth percent. Put shortly: as §1
Test [17] has as its system NCI-H460. The settings on record: Homo sapiens, NCI-H460, 48 h, read-out: growth percent. In short, it runs like this:
as §1

The subject of test [18] is COLO205. To be noted: Homo sapiens, COLO 205, 48 h, read-out: growth percent. In short, it runs like this:
as §1

Test [19] has as its system SNB-19. The settings on record: Homo sapiens, SNB-19, 48 h, read-out: growth percent. Put shortly:
as §2

Turning to `COc1cc(CNC(=O)CCCC/C=C/C(C)C)ccc1OCc1cn(-c2cccc(Cl)c2)nn1` [14b, (E)-N-(4-((1-(3-Chlorophenyl)-1H-1,2,3-triazol-4-yl)methoxy)-3-methoxybenzyl)-8-methylnon-6-enamide], the activity at 10 µM in [1] worked out at 74.7%; in [2], 72.2%; in test [3], 67.2%; in [4] it was 94.1%; in [5] it was 73%; in [6] it was 71.5%. The activity at 10 µM in test [7] came out at 104%; in test [8], 79.9%; in test [9] it was 106%; in test [10], 80.8%; in [11], 86.5%; in [12] it was 57.2%. In addition, the activity at 10 µM in test [13] came out at 91.3%; in test [14] it was 84.4%; in test [15] it was 92.8%; in test [16], 82.9%; in test [17], 84.1%; in test [18] it was 102%. Further, the activity at 10 µM in test [19] is 60%.
Turning to `COc1cc(CNC(=O)CCCC/C=C/C(C)C)ccc1OCc1cn(-c2ccc(C)c(C)c2)nn1` [14p, (E)-N-(4-((1-(3,4-Dimethylphenyl)-1H-1,2,3-triazol-4-yl)methoxy)-3-methoxybenzyl)-8-methylnon-6-enamide], the activity at 10 µM in test [1] turned out to be 71.8%; in test [2], 75.7%; in test [3], 84.9%; in [4], 93.5%; in [5], 68.5%; in test [6] it was 97.4%. Besides, the activity at 10 µM in [7] came to 101%; in [8], 98.8%; in test [9], 109%; in test [10] it was 79.3%; in [11], 86.9%; in test [12], 83.3%. Moreover, the activity at 10 µM was 71.2% in test [13]; 100% in test [14]; 78.5% in test [15]; 82.2% in test [16]; 86.5% in test [17]; 106% in test [18]. Moreover, the activity at 10 µM in [19] was determined as 95.8%.
In the case of `COc1cc(CNC(=O)CCCC/C=C/C(C)C)ccc1OCc1cn(-c2ccc(Cl)cc2)nn1` [14a, (E)-N-(4-((1-(4-Chlorophenyl)-1H-1,2,3-triazol-4-yl)methoxy)-3-methoxybenzyl)-8-methylnon-6-enamide], the activity at 10 µM came to 64.9% in test [1]; 76.6% in test [2]; 82.6% in test [3]; 90.6% in test [4]; 59.7% in [5]; 84% in test [6]. Also, the activity at 10 µM in test [7] was found to be 113%; in test [8] it was 93.4%; in test [9], 99.3%; in test [10] it was 72%; in test [11], 70.4%; in test [12] it was 79%. Besides, the activity at 10 µM was determined as 91.8% in test [13]; 105% in test [14]; 82% in [15]; 85.3% in [16]; 79.9% in test [17]; 108% in test [18]. Further, in test [19], the activity at 10 µM came out at 87.7%.
Take `COc1cc(CNC(=O)CCCC/C=C/C(C)C)ccc1OCc1cn(-c2ccc(Br)cc2)nn1` [14k, (E)-N-(4-((1-(4-Bromophenyl)-1H-1,2,3-triazol-4-yl)methoxy)-3-methoxybenzyl)-8-methylnon-6-enamide]: the activity at 10 µM in test [1] was 68.2%; in test [2], 67.9%; in [3], 89.2%; in test [4], 90.2%; in test [5] it was 87.7%; in test [6], 88.2%. Further, the activity at 10 µM in test [7] is 88.8%; in [8] it was 72.7%; in test [9] it was 118%; in [10], 72.7%; in test [11], 86.3%; in test [12], 79.6%. The activity at 10 µM in test [13] came to 94%; in [14] it was 100%; in test [15], 77.5%; in test [16], 88.5%; in [17], 72.1%; in test [18], 103%. Also, the activity at 10 µM in test [19] was determined as 80.9%.
Take `COc1cc(CNC(=O)CCCC/C=C/C(C)C)ccc1OCc1cn(-c2ccc(F)cc2)nn1` [14h, (E)-N-(4-((1-(4-Fluorophenyl)-1H-1,2,3-triazol-4-yl)methoxy)-3-methoxybenzyl)-8-methylnon-6-enamide]: the activity at 10 µM worked out at 68.2% in test [1]; 86% in test [2]; 82.2% in test [3]; 94% in test [4]; 81.2% in test [5]; 84.1% in [6]. The activity at 10 µM is 110% in [7]; 97% in [8]; 103% in [9]; 72.7% in [10]; 74.2% in [11]; 71.5% in test [12]. Also, the activity at 10 µM is 89.6% in test [13]; 96.4% in test [14]; 82.6% in test [15]; 84.3% in test [16]; 75.7% in test [17]; 120% in test [18]. The activity at 10 µM in test [19] was found to be 81.3%.
Consider `COc1cc(CNC(=O)CCCC/C=C/C(C)C)ccc1OCc1cn(-c2ccc(C)cc2)nn1` [14n, (E)-N-(3-Methoxy-4-((1-(p-tolyl)-1H-1,2,3-triazol-4-yl)methoxy)benzyl)-8-methylnon-6-enamide], for which the activity at 10 µM amounted to 92.4% in test [1]; 75.8% in test [2]; 88.8% in test [3]; 93.3% in [4]; 72% in test [5]; 86.4% in [6]. The activity at 10 µM in test [7] came to 108%; in test [8] it was 98.5%; in test [9], 101%; in [10], 84.8%; in [11], 75.8%; in test [12], 76.5%. Besides, the activity at 10 µM in test [13] stood at 104%; in test [14] it was 91.8%; in [15] it was 83.5%; in [16] it was 84%; in test [17], 93.2%; in test [18], 115%. Also, the activity at 10 µM in test [19] was 77.9%.
Regarding `COc1cc(CNC(=O)CCCC/C=C/C(C)C)ccc1OCc1cn(-c2ccccc2F)nn1` [14i, (E)-N-(4-((1-(2-Fluorophenyl)-1H-1,2,3-triazol-4-yl)methoxy)-3-methoxybenzyl)-8-methylnon-6-enamide], the activity at 10 µM in [1] came out at 92.8%; in [2] it was 77.1%; in [3], 84.2%; in test [4], 96.8%; in test [5] it was 83%; in [6], 85%. Besides, the activity at 10 µM is 97.2% in test [7]; 101% in [8]; 111% in test [9]; 79.1% in [10]; 81.3% in test [11]; 94.5% in test [12]. Further, the activity at 10 µM in [13] came out at 96%; in test [14], 97.5%; in test [15] it was 90.9%; in test [16], 91.3%; in test [17], 104%; in [18], 116%. Also, the activity at 10 µM in test [19] turned out to be 84.8%.
